In ChEMBL document CHEMBL4177575 (Bioorg Med Chem, 2017):
pIC50: −log10 of the molar value.

Tests used:
HepG2 = experiment: Cytotoxicity against human HepG2 cells assessed as reduction in cell viability incubated for 72 hrs by MTT assay; format: functional, cell-based; details: HepG2, 72 h
In short: (§1)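 Cells grown in MEM with 10% FBS; about 4×10^3 cells per well, pre-incubated 24 h at 37 °C in 5% CO2, then exposed to compound for 72 h. Seven concentrations, threefold serial dilution from 100 ug/mL initial. MTT at 5 µg/mL terminal concentration for 4 h; formazan dissolved in DMSO, absorbance read at 492 nm against 630 nm reference. IC50 is the average of two determinations.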

MCF7 = experiment: Cytotoxicity against human MCF7 cells assessed as reduction in cell viability incubated for 72 hrs by MTT assay; format: functional, cell-based; details: MCF7, 72 h; in short: as §1
A549 = experiment: Cytotoxicity against human A549 cells assessed as reduction in cell viability incubated for 72 hrs by MTT assay; format: functional, cell-based; details: A549, 72 h; in short: as §1
PC-3 = experiment: Cytotoxicity against human PC3 cells assessed as reduction in cell viability incubated for 72 hrs by MTT assay; format: functional, cell-based; details: PC-3, 72 h; in short: as §1
[1] = target: Vascular endothelial growth factor receptor 2 (Homo sapiens, UniProt P35968); experiment: Inhibition of VEGFR2 (unknown origin) incubated for 10 mins using FAM-labeled peptide and ATP by mobility shift assay
Sequence of Vascular endothelial growth factor receptor 2 (P35968 whole entry): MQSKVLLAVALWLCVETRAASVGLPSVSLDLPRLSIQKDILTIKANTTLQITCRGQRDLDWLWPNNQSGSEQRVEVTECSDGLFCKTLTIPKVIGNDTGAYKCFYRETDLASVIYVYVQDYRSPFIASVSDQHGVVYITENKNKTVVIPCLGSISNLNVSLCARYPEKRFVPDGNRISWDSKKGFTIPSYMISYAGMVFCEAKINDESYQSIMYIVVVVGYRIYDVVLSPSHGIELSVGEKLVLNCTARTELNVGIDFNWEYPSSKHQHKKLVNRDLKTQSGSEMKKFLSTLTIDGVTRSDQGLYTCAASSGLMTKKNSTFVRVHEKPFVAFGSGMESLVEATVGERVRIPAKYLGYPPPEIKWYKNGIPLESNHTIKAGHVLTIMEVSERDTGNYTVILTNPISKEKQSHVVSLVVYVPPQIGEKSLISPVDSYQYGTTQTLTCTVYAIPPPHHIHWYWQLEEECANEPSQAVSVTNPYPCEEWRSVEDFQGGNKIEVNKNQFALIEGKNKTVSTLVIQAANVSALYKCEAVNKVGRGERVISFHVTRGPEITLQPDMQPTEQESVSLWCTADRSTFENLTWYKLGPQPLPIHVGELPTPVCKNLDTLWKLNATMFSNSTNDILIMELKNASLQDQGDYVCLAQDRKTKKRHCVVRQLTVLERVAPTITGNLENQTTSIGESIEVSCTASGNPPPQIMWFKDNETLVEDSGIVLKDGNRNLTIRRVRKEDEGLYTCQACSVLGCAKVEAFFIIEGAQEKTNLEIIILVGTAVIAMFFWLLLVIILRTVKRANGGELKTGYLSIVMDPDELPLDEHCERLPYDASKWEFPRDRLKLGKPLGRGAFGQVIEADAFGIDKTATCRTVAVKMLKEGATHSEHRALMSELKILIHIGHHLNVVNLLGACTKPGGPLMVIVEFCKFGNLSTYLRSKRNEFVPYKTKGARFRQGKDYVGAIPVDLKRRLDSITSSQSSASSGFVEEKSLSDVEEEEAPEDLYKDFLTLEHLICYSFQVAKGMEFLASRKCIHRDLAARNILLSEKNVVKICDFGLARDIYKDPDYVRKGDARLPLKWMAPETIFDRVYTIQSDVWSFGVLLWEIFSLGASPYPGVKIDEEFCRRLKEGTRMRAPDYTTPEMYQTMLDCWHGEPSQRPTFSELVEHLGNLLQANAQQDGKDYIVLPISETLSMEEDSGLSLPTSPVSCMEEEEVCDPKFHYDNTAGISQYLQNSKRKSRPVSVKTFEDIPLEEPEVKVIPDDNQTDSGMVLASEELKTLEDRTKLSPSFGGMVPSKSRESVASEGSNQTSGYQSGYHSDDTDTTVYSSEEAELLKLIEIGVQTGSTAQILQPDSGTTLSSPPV

[2] = target: Serine/threonine-protein kinase B-raf (Homo sapiens, UniProt P15056); experiment: Inhibition of BRAF (unknown origin) incubated for 10 mins using FAM-labeled peptide and ATP by mobility shift assay
Sequence of Serine/threonine-protein kinase B-raf (P15056 whole entry): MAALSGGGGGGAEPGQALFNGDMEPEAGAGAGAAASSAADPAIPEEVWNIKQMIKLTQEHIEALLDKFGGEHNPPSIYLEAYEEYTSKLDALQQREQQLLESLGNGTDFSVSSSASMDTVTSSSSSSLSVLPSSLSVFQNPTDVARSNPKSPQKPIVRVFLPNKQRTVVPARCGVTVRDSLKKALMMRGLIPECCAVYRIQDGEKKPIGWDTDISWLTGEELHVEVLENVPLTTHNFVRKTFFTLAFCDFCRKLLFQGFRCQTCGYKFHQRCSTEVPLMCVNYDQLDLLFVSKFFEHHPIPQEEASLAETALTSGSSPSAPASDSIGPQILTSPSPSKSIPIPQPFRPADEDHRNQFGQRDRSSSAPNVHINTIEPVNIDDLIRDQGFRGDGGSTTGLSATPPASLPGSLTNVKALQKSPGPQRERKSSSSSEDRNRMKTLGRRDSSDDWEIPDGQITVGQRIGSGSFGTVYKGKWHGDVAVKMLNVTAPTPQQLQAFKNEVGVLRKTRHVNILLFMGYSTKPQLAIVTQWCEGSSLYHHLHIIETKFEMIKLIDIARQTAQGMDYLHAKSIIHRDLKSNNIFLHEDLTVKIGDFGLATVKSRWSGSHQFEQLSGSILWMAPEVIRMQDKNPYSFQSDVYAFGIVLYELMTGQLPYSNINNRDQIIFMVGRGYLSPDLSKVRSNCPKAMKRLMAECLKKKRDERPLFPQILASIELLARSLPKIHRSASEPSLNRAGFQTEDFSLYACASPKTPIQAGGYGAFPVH

pIC50 [1]	pIC50 [2]	Structure (SMILES)	pIC50 (HepG2)	pIC50 (MCF7)	pIC50 (A549)	pIC50 (PC-3)
–	–	CNC(=O)c1cc(Oc2ccc(C3=NNC(c4cccc([N+](=O)[O-])c4)C3)cc2)ccn1 (configuration not stated)	4.58	4.45	–	–
–	–	CNC(=O)c1cc(Oc2ccc(C3=NN(C(N)=S)C(c4cccc(Cl)c4Cl)C3)cc2)ccn1 (configuration not stated)	5.72	–	< 4.30	4.80
–	–	CNC(=O)c1cc(Oc2ccc(C3=NN(C(N)=S)C(c4cccc([N+](=O)[O-])c4)C3)cc2)ccn1 (configuration not stated)	< 4.30	–	< 4.30	< 4.30
–	–	CNC(=O)c1cc(Oc2ccc(C3=NNC(c4ccc(C#N)cc4)C3)cc2)ccn1 (configuration not stated)	4.82	–	4.76	5.00
< 4.30	< 4.30	CNC(=O)c1cc(Oc2ccc(C3CC(c4ccc([N+](=O)[O-])cc4)=NN3)cc2)ccn1 (configuration not stated)	4.54	5.10	–	–
–	–	CNC(=O)c1cc(Oc2ccc(C3=NNC(c4ccc(OC)c(OC)c4OC)C3)cc2)ccn1 (configuration not stated)	4.81	5.00	4.72	–
< 4.30	< 4.30	CNC(=O)c1cc(Oc2ccc(C3=NNC(c4ccc(OC)cc4)C3)cc2)ccn1 (configuration not stated)	5.02	4.96	4.88	5.11
–	–	CNC(=O)c1cc(Oc2ccc(C3CC(c4ccc(Br)cc4)=NN3)cc2)ccn1 (configuration not stated)	4.77	4.82	–	–
–	–	CNC(=O)c1cc(Oc2ccc(C3CC(c4ccc([N+](=O)[O-])cc4)=NN3C(N)=S)cc2)ccn1 (configuration not stated)	< 4.30	–	< 4.30	< 4.30
–	–	CNC(=O)c1cc(Oc2ccc(C3=NNC(c4cc(OC)c(OC)c(OC)c4)C3)cc2)ccn1 (configuration not stated)	4.62	–	4.43	4.55
–	–	CNC(=O)c1cc(Oc2ccc(C3=NNC(c4ccc([N+](=O)[O-])cc4)C3)cc2)ccn1 (configuration not stated)	< 4.30	–	4.71	< 4.30
–	–	CNC(=O)c1cc(Oc2ccc(C3=NN(C(N)=S)C(c4ccc(C#N)cc4)C3)cc2)ccn1 (configuration not stated)	< 4.30	–	< 4.30	< 4.30
–	–	CNC(=O)c1cc(Oc2ccc(NC(=O)Nc3ccc(Cl)c(C(F)(F)F)c3)cc2)ccn1 [SORAFENIB]	–	–	5.53	5.49 to 5.50
–	–	CNC(=O)c1cc(Oc2ccc(C3=NNC(c4ccc(Br)cc4)C3)cc2)ccn1 (configuration not stated)	4.24	–	4.68	< 4.30
–	–	CNC(=O)c1cc(Oc2ccc(C3=NN(C(N)=S)C(c4ccc(F)cc4)C3)cc2)ccn1 (configuration not stated)	< 4.30	–	4.71	< 4.30
–	–	CNC(=O)c1cc(Oc2ccc(C3=NNC(c4cccc(Cl)c4Cl)C3)cc2)ccn1 (configuration not stated)	5.30	–	4.92	–
–	–	CNC(=O)c1cc(Oc2ccc(C3=NNC(c4ccc(Cl)cc4Cl)C3)cc2)ccn1 (configuration not stated)	–	–	5.16	5.14
–	–	CNC(=O)c1cc(Oc2ccc(C3=NN(C(N)=S)C(c4ccc(Cl)cc4)C3)cc2)ccn1 (configuration not stated)	< 4.30	–	< 4.30	< 4.30
–	–	CNC(=O)c1cc(Oc2ccc(C3CC(c4ccc(Cl)cc4)=NN3)cc2)ccn1 (configuration not stated)	4.96	4.82	4.69	–
–	–	CNC(=O)c1cc(Oc2ccc(C3=NNC(c4ccc(Cl)c(Cl)c4)C3)cc2)ccn1 (configuration not stated)	4.84	–	4.97	4.44
5.64	5.41	CNC(=O)c1cc(Oc2ccc(C3=NNC(c4ccccc4)C3)cc2)ccn1 (configuration not stated)	5.82	5.91	5.07	5.34
–	–	CNC(=O)c1cc(Oc2ccc(C3=NNC(c4ccc(F)cc4Cl)C3)cc2)ccn1 (configuration not stated)	4.94	–	4.86	4.62
–	–	CNC(=O)c1cc(Oc2ccc(C3=NNC(c4ccc(F)cc4)C3)cc2)ccn1 (configuration not stated)	5.28	5.02	4.82	5.17
